For series [1], the system named is CCRF-CEM. Put plainly: cytotoxicity against leukemia subpanel (CCRF-CEM); Experiment 1. Format: functional. The note with it: Homo sapiens. In a few lines:
(§1)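 NCI 60 human tumour cell line screen. Compound dissolved in DMSO and tested at five concentrations (10^-4–10^-8 M). Growth followed over time as percent growth, with zero-time population set to zero. Value is log10 GI50, the log molar concentration giving 50% growth inhibition. Experiment 1 and Experiment 2 are separate runs.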

The subject of series [2] is CCRF-CEM. Put plainly: cytotoxicity against leukemia subpanel (CCRF-CEM); Experiment 2. The format is functional. As to conditions: Homo sapiens. The procedure, abridged: as §1
For series [3], the system named is DMS-114. Put plainly: cytotoxicity against small cell lung cancer subpanel (DMS 114); Experiment 1. Format: functional. The note with it: Homo sapiens. The procedure, abridged: as §1
The subject of series [4] is DMS-114. Put plainly: cytotoxicity against small cell lung cancer subpanel (DMS 114); Experiment 2. The note with it: Homo sapiens. The format is functional. The procedure, abridged:
as §1

For series [5], the system named is DMS-273. Put plainly: cytotoxicity against small cell lung cancer subpanel (DMS 273); Experiment 2. Format: functional. As to conditions: Homo sapiens. In a few lines:
as §1

For series [6], the system named is HL-60. Put plainly: cytotoxicity against leukemia subpanel (HL-60 (TB)); Experiment 1. The format is functional. The note with it: Homo sapiens. In a few lines:
as §1

Series [7] deals with HL-60. Put plainly: cytotoxicity against leukemia subpanel (HL-60 (TB)); Experiment 2. The format is functional. As to conditions: Homo sapiens. In a few lines:
as §1

The subject of series [8] is K562. Put plainly: cytotoxicity against leukemia subpanel (K562); Experiment 1. The note with it: Homo sapiens. The format is functional. In a few lines:
as §1

The subject of series [9] is K562. Put plainly: cytotoxicity against leukemia subpanel (K562); Experiment 2. The format is functional. As to conditions: Homo sapiens. In a few lines: as §1
Series [10] has as its system MOLT-4. Put plainly: cytotoxicity against leukemia subpanel (MOLT-4); Experiment 1. The format is functional. The note with it: Homo sapiens. In a few lines:
as §1

Series [11] deals with MOLT-4. Put plainly: cytotoxicity against leukemia subpanel (MOLT-4); Experiment 2. Format: functional. As to conditions: Homo sapiens. The procedure, abridged: as §1
In series [12] the test system is Mus musculus. Put plainly: Percentage increased life span against L1210 leukemia cells in mice;(1.08 mmol/kg dosage). Format: functional. In a few lines:
(§2)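 CDF1 mice (17–18 g) inoculated with L1210 lymphoid leukaemia cells per NIH protocol 1.100. A single 1.08 mmol/kg dose was given 24 h after inoculation. %ILS = (treated/control − 1) × 100 on survival times, with vehicle-treated mice as controls. Survivors beyond 30 days were counted separately.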

The test system of series [13] is RPMI-8226. Put plainly: cytotoxicity against leukemia subpanel (RPMI-8226); Experiment 1. The format is functional. As to conditions: Homo sapiens. The procedure, abridged: as §1
Series [14] concerns RPMI-8226. Put plainly: cytotoxicity against leukemia subpanel (RPMI-8226); Experiment 2. Format: functional. The note with it: Homo sapiens. In a few lines:
as §1

Series [15] relates to SR. Put plainly: cytotoxicity against leukemia subpanel (SR); Experiment 1. The format is functional. As to conditions: Homo sapiens. In a few lines: as §1
Series [16] has as its system SR. Put plainly: cytotoxicity against leukemia subpanel (SR); Experiment 2. Format: functional. As to conditions: Homo sapiens. The procedure, abridged: as §1
A short description of series [17]: MGDH represents the selectivity or relative sensitivity of the tumor cell panel to the drug.; Experiment 1. Format: functional. In a few lines: (§3)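 NCI 60-line screen, DMSO solutions at five concentrations (10^-4–10^-8 M). Log10 GI50 was found per line. MG MID is the calculated mean over all panels. Sensitivity is expressed as the log-scale difference of a line or subpanel from that mean. Experiment 1 and Experiment 2 are separate runs.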

Series [18] in a line: MGDH represents the selectivity or relative sensitivity of the tumor cell panel to the drug.; Experiment 2. Format: functional. The procedure, abridged: as §3
The test system of series [19] is DMS-273. Put plainly: cytotoxicity against small cell lung cancer subpanel (DMS 273); Experiment 1. The format is functional. The note with it: Homo sapiens. The procedure, abridged:
as §1

Series [20] deals with Mus musculus. Put plainly: Percentage increased life span against L1210 leukemia cells in mice (1.08 mmol/kg dosage); Toxic. The format is toxicity, organism-based. The procedure, abridged:
as §2

The structures appear in SMILES notation.

A word on the GI50: it is the concentration giving 50% growth inhibition. Low readings indicate greater sensitivity of the cells, high ones lower sensitivity of the cells. As usually defined, the ILS is the gain in survival time of treated over control animals, in per cent. Higher therefore signals a large benefit in survival.

As to `CCN(CC)C(=S)SC1CCOP(=O)(N(CCCl)CCCl)N1C` (stereo unspecified), the GI50 is 31.6 nM with CCRF-CEM [1]; 39.8 nM in the series with CCRF-CEM [2]; 170 nM in the series on DMS-114 [3]; 209 nM in the series on DMS-114 [4]; 380 nM in the series on DMS-273 [5]; 31.6 nM in the series on HL-60 [6]. The GI50 was 288 nM in the series with HL-60 [7]; 52.5 nM in the series on K562 [8]; 87.1 nM in the series on K562 [9]; 49 nM in the series with MOLT-4 [10]; 69.2 nM with MOLT-4 [11]; 331 nM with RPMI-8226 [13]. The GI50 in the series on RPMI-8226 [14] was 398 nM; in the series with SR [15], 37.1 nM; in the series on SR [16], 389 nM; in the series on DMS-273 [19] it was 120 nM. The molecule further yielded an ILS with Mus musculus [12] of over 92%. In addition, the “MGDH GI50” value in series [17] turned out to be 69.72; in series [18] it was 87.78.
In turn, `O=P1(N(CCCl)CCCl)NCCCO1` (stereo unspecified) [CYCLOPHOSPHAMIDE ANHYDROUS] had an ILS with Mus musculus [12] of over 187%.
As to `CN1C(OO)CCOP1(=O)N(CCCl)CCCl` (stereo unspecified), the ILS entry with Mus musculus [20] is “Toxic”.

The record behind these values is ChEMBL document CHEMBL1128257, “Chemically stable N-methyl-4-(alkylthio)cyclophosphamide derivatives as prodrugs of 4-hydroxycyclophosphamide” (J Med Chem, 1995).
